Results published in ChEMBL document CHEMBL1127799, “Derivatives of a novel cyclopeptolide. 1. Synthesis, antifungal activity, and structure-activity relationships” (1994).
In brackets after ≈: the same amount, converted by molar mass. Values belong to the compound of their own block, whether it stands above or below them.

Key:
Assay type in all cases: functional
[1] = system: Candida tropicalis; test: Tested for minimum inhibitory concentration against Candida tropicalis 43 (C.t) at pH of 6.5.
Procedure, shortened: (§1)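 Broth microdilution in malt extract broth, initial pH 4.5 or 6.5, with 1×10^3 CFU per 0.2 mL well of thawed stored cultures. Compound stocks were made in 5% DMSO/0.2% Tween 80 and diluted to final 0.05–100 μg/mL. Plates were incubated 48 h at 30 °C and read macroscopically. MIC was the lowest concentration with no detectable growth. Vehicle-only wells served as controls.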

[2] = system: Meyerozyma guilliermondii; test: Tested for minimum inhibitory concentration against Candida guilliermondii 80 (C.g) at pH of 6.5.; procedure, shortened: as §1
[3] = system: Candida tropicalis; test: Tested for minimum inhibitory concentration against Candida tropicalis 43 (C.t) at pH of 4.5.; procedure, shortened: as §1
[4] = system: Meyerozyma guilliermondii; test: Tested for minimum inhibitory concentration against Candida guilliermondii 80 (C.g) at pH of 4.5.; procedure, shortened: as §1
[5] = system: Pichia kudriavzevii; test: Tested for minimum inhibitory concentration against Candida krusei 132 (C.k) at pH of 4.5.; procedure, shortened: as §1
[6] = system: Candida albicans; test: Tested for minimum inhibitory concentration against Candida albicans 124 (Candida albicans) at pH of 4.5.; procedure, shortened: as §1
[7] = system: Pichia kudriavzevii; test: Tested for minimum inhibitory concentration against Candida krusei 132 (C.k) at pH of 6.5.; procedure, shortened: as §1
[8] = system: Candida albicans; test: Tested for minimum inhibitory concentration against Candida albicans 124 (Candida albicans) at pH of 6.5.; procedure, shortened: as §1
[9] = system: Candida albicans; test: tested for minimum inhibitory concentration against Candida albicans 124 (Candida albicans) at pH of 6.5.; procedure, shortened: as §1
[10] = species: Mus musculus; test: Tested for efficacy of compound in experimental systemic candidosis (mouse) after oral treatment at dosage of 8 *100 mg kg e-1
Procedure, shortened: (§2)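 Systemic candidiasis: female NMRI mice (18–20 g), 10 per group, infected by intravenous injection of 10⁶ CFU C. albicans no. 124 via lateral tail vein. Oral dosing twice daily on 4 consecutive days, starting 2 h before inoculation. Efficacy taken as survival rate up to day 9 after infection.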

[11] = system: Candida albicans; test: Tested for minimum inhibitory concentration against Candida albicans 4 (Candida albicans) at pH 6.5.
Procedure, shortened: (§3)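 Broth microdilution in malt extract broth, initial pH 6.5, 1×10^3 CFU per 0.2 mL well, from liquid-nitrogen-stored Sabouraud cultures. Compound from 0.08% stock in 5% DMSO/0.2% Tween 80, final 0.05–100 μg/mL. Visual reading after 48 h at 30 °C. MIC = lowest concentration with no detectable growth. Vehicle-only negative controls.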

[12] = system: Candida albicans; test: Tested for minimum inhibitory concentration against Candida albicans 3 (Candida albicans) at pH 6.5.; procedure, shortened: as §3
[13] = system: Meyerozyma guilliermondii; test: Tested for minimum subinhibitory concentration against Candida guilliermondii 80 (C.g) at pH 6.5.
Procedure, shortened: (§4)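 Malt extract broth microdilution, initial pH 6.5, inoculum 1×10^3 CFU per 0.2 mL well. Compound diluted from 0.08% stock (5% DMSO/0.2% Tween 80) to final 0.05–100 μg/mL. Macroscopic reading after 48 h, 30 °C. MSIC = lowest concentration giving visible growth inhibition in at least two of three triplicates. Vehicle-only negative controls.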

[14] = species: Rattus norvegicus; test: Tested for efficacy of compound in experimental vaginal candidosis (rat) after oral treatment at dosage of 2x 300 mg kg e-1
Procedure, shortened: (§5)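 Hormonally conditioned female Wistar rats (~150 g), 10 per group, given intravaginal C. albicans no. 124, 3.5×10^4 CFU in 50 μL Sabouraud's glucose broth. Oral dosing twice, 2 h before and 18 h after infection. Vaginal swabs plated on Sabouraud's glucose agar with streptomycin (0.1 mg/mL), 48 h at 37 °C. Cured when C. albicans not reisolated.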

[15] = system: Candida albicans; test: Tested for minimum inhibitory concentration against Candida albicans 88 (Candida albicans) at pH 6.5.; procedure, shortened: as §3
[16] = species: Mus musculus; test: Tested for efficacy of compound in experimental systemic candidosis (mouse) after oral treatment at dosage of 8 *200 mg kg e-1; procedure, shortened: as §2
[17] = system: Candida tropicalis; test: Tested for minimum subinhibitory concentration against Candida tropicalis 43 (C.t) at pH 6.5.; procedure, shortened: as §4
[18] = species: Rattus norvegicus; test: Tested for efficacy of compound in experimental vaginal candidosis (rat) after tropical treatment at dosage of 9x 0.1% drug concentration
Procedure, shortened: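 Female Wistar rats (~150 g, hormonally conditioned, 10 per group) infected intravaginally with 3.5×10^4 CFU C. albicans no. 124 in 50 μL broth. Intravaginal gel, 0.2 mL, from 2 h post-inoculation, twice daily for 4 days (nine applications). Swabs plated one day after last treatment on Sabouraud's glucose agar with streptomycin, 48 h at 37 °C. Cure = no reisolation.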

[19] = system: Candida albicans; test: Tested for minimum subinhibitory concentration against Candida albicans 88 (Candida albicans) at pH 6.5.; procedure, shortened: as §4
[20] = system: Candida albicans; test: Tested for minimum inhibitory concentration against Candida albicans 26 (Candida albicans) at pH 6.5.; procedure, shortened: as §3
[21] = system: Candida albicans; test: Tested for minimum subinhibitory concentration against Candida albicans 90 (Candida albicans) at pH 6.5.; procedure, shortened: as §4
[22] = system: Candida albicans; test: Tested for minimum subinhibitory concentration against Candida albicans 4 (Candida albicans) at pH 6.5.; procedure, shortened: as §4
[23] = species: Mus musculus; test: Tested for efficacy of compound in experimental vaginal candidosis (mouse) after oral treatment at dosage of 4 x150 mg kg e-1
Procedure, shortened: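 Vaginal candidiasis in hormonally conditioned female NMRI mice (18–20 g), 10 per group, inoculated intravaginally with 50 μL Sabouraud's glucose broth containing 3.5×10^4 CFU C. albicans no. 124. Dosed four times per gavage, 2 h before and 2, 18 and 24 h after infection. Vaginal swabs plated on Sabouraud's glucose agar with streptomycin (0.1 mg/mL), 48 h at 37 °C. Cure = failed reisolation.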

[24] = system: Candida albicans; test: Tested for minimum inhibitory concentration against Candida albicans 9 (Candida albicans) at pH 6.5.; procedure, shortened: as §3
[25] = system: Candida tropicalis; test: Tested for minimum inhibitory concentration against Candida tropicalis 43 (C.t) at pH 6.5.; procedure, shortened: as §3
[26] = system: Candida albicans; test: Tested for minimum inhibitory concentration against Candida albicans 90 (Candida albicans) at pH 6.5.; procedure, shortened: as §3
[27] = species: Rattus norvegicus; test: Tested for efficacy of compound in experimental vaginal candidosis (rat) after oral treatment at dosage of 2x 150 mg kg e-1; procedure, shortened: as §5
[28] = system: Candida albicans; test: Tested for minimum subinhibitory concentration against Candida albicans 9 (Candida albicans) at pH 6.5.; procedure, shortened: as §4
[29] = system: Candida albicans; test: Tested for minimum subinhibitory concentration against Candida albicans 26 (Candida albicans) at pH 6.5.; procedure, shortened: as §4
[30] = system: Candida albicans; test: Tested for minimum subinhibitory concentration against Candida albicans 3 (Candida albicans) at pH 6.5.; procedure, shortened: as §4
[31] = system: Pichia kudriavzevii; test: Tested for minimum subinhibitory concentration against Candida krusei 132 (C.k) at pH 6.5.; procedure, shortened: as §4
[32] = system: Candida albicans; test: Tested for minimum inhibitory concentration against Candida albicans 124 (Candida albicans) at pH 6.5.; procedure, shortened: as §3
[33] = system: Candida albicans; test: Tested for minimum subinhibitory concentration against Candida albicans 124 (Candida albicans) at pH 6.5.; procedure, shortened: as §4
[34] = system: Pichia kudriavzevii; test: Tested for minimum inhibitory concentration against Candida krusei 132 (C.k) at pH 6.5.; procedure, shortened: as §3
[35] = system: Meyerozyma guilliermondii; test: Tested for minimum inhibitory concentration against Candida guilliermondii 80 (C.g) at pH 6.5.; procedure, shortened: as §3

SMILES: CC[C@@H](C)[C@H]1C(=O)NCC(=O)N(C)[C@@H](C(C)C)C(=O)N[C@@H](Cc2ccc(OC)cc2)C(=O)O[C@H](C)C(=O)N2CCCC[C@H]2C(=O)N(C)[C@@H](C(C)C)C(=O)N[C@@H](C(C)C)C(=O)N(C)[C@@H](CC(=O)N(CC)CC)C(=O)N(C)[C@@H]([C@@H](C)CC)C(=O)N1C
- MIC [1]: > 100 µg/mL
- MIC [2]: > 100 µg/mL
- MIC [3]: > 100 µg/mL
- MIC [4]: > 100 µg/mL
- MIC [5]: > 100 µg/mL
- MIC [6]: > 100 µg/mL
- MIC [7]: > 100 µg/mL
- MIC [8]: > 100 µg/mL

SMILES: CC(=O)N1CCN(c2ccc(OC[C@H]3CO[C@](Cn4ccnc4)(c4ccc(Cl)cc4Cl)O3)cc2)CC1 [KETOCONAZOLE]
- Efficacy [10]: 100%
- MIC [11]: > 100 µg/mL
- MIC [12]: 100 µg/mL (≈ 188 µM)
- MSIC [13]: 0.19 µg/mL
- Efficacy [14]: 100%
- MIC [15]: > 100 µg/mL
- Efficacy [16]: 100%
- MSIC [17]: 6.25 µg/mL
- Efficacy [18]: 73%
- MSIC [19]: <0.05 µg/mL
- MIC [20]: > 100 µg/mL
- MSIC [21]: 0.39 µg/mL
- MSIC [22]: <0.05 µg/mL
- Efficacy [23]: 100%
- MIC [24]: 100 µg/mL (≈ 188 µM)
- MIC [25]: > 100 µg/mL
- MIC [26]: > 100 µg/mL
- Efficacy [27]: 100%
- MSIC [28]: <0.05 µg/mL
- MSIC [29]: <0.05 µg/mL
- MSIC [30]: 0.19 µg/mL
- MSIC [31]: 0.78 µg/mL
- MIC [32]: > 100 µg/mL
- MSIC [33]: 0.19 µg/mL
- MIC [34]: > 100 µg/mL
- MIC [35]: > 100 µg/mL

Results, then the compound that gave them:

- MIC [1]: > 100 µg/mL
- MIC [9]: > 100 µg/mL
- MIC [2]: > 100 µg/mL
- MIC [3]: > 100 µg/mL
- MIC [4]: > 100 µg/mL
- MIC [5]: > 100 µg/mL
- MIC [6]: > 100 µg/mL
- MIC [7]: > 100 µg/mL
SMILES: C=CCOC(=O)C[C@H]1C(=O)N(C)[C@@H]([C@@H](C)CC)C(=O)N(C)[C@@H]([C@H](C)CC)C(=O)NCC(=O)N(C)[C@@H](C(C)C)C(=O)N[C@@H](Cc2ccc(OCC=C)cc2)C(=O)O[C@H](C)C(=O)N2CCCC[C@H]2C(=O)N(C)[C@@H](C(C)C)C(=O)N[C@@H](C(C)C)C(=O)N1C

- MIC [1]: 100 µg/mL (≈ 89.9 µM)
- MIC [2]: 100 µg/mL (≈ 89.9 µM)
- MIC [3]: > 100 µg/mL
- MIC [4]: > 100 µg/mL
- MIC [5]: > 100 µg/mL
- MIC [6]: > 100 µg/mL
- MIC [7]: 100 µg/mL (≈ 89.9 µM)
- MIC [8]: 50 µg/mL (≈ 44.9 µM)
SMILES: CC[C@@H](C)[C@H]1C(=O)NCC(=O)N(C)[C@@H](C(C)C)C(=O)N[C@@H](Cc2ccc(O)cc2)C(=O)O[C@H](C)C(=O)N2CCCC[C@H]2C(=O)N(C)[C@@H](C(C)C)C(=O)N[C@@H](C(C)C)C(=O)N(C)[C@@H](CC(=O)O)C(=O)N(C)[C@@H]([C@@H](C)CC)C(=O)N1C

- MIC [1]: > 100 µg/mL
- MIC [2]: > 100 µg/mL
- MIC [3]: 100 µg/mL (≈ 83.6 µM)
- MIC [4]: 50 µg/mL (≈ 41.8 µM)
- MIC [5]: > 100 µg/mL
- MIC [6]: 12.5 µg/mL (≈ 10.4 µM)
- MIC [7]: > 100 µg/mL
- MIC [8]: > 100 µg/mL
SMILES: CC[C@H](C)[C@H]1C(=O)NCC(=O)N(C)[C@@H](C(C)C)C(=O)N[C@@H](Cc2ccc(OC)cc2)C(=O)N[C@@H](C)C(=O)N[C@H](C)C(=O)N2CCCC[C@H]2C(=O)N(C)[C@@H](C(C)C)C(=O)N[C@@H](C(C)C)C(=O)N(C)[C@@H](CC(=O)O)C(=O)N(C)[C@@H]([C@@H](C)CC)C(=O)N1C
